Source: PubChem BioAssay
In the library only some 6.4% were active in any assay of this set; here they are far more common.
CHOP inhibitor – CHOP inhibition in unfolded protein response; CHO-K1 CHOP-promoter luciferase, tunicamycin-induced, 15-18 h; inhibition, % at 10 µM; 220,000 compounds, 3.8% hits; AID 2732;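 active = compounds that reduced the stress-induced luciferase reporter signal by more than about 70% of percent inhibition, limit read from the data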;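 also: 0% = tunicamycin plus vehicle and 100% = wells without tunicamycin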
EBV gp42 inh – inhibitors of Epstein-Barr virus glycoprotein 42; Q1HVG2; Fluorescence polarization binding assay, mP read-out; 220,000 compounds, 0.42% hits; inhibition, % (tested at 21.74 µM); in the data active = inhibition above about 50%
Target sequence (Q1HVG2 whole entry, looked up): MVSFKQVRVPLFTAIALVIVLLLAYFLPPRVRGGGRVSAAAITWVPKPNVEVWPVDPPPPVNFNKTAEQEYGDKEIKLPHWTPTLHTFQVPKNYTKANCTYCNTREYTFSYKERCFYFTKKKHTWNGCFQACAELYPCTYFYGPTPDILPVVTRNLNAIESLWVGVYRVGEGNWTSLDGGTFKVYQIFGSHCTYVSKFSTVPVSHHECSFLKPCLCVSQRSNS
MPTP inh – permeability transition pore inhibition; isolated mouse mitochondria, Ca2+ swelling absorbance, 30 min; AID 602449; 360,000 compounds, 1.4% hits; inhibition, % at 10 µM;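 active = inhibition of 50% or more, scaled per plate between neutral and stimulator controls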;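 also: 0% = DMSO wells given calcium and 100% = 1 mM EGTA wells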
NR3A LBD binder – modulates the human NR3A ligand-binding domain; NR3A LBD differential scanning fluorimetry, Tm shift; 0% = protein alone, 100% = glycine-bound protein; Tm shift relative to glycine control, % at 25 µM; 340,000 compounds, 2.5% hits;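 active = melting temperature shift of at least 10% of the positive control shift, at one fixed dose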
TbMetRS inhib – blocks T. brucei methionyl-tRNA synthetase activity; inhibition, % at 11.9 µM; purified T. brucei MetRS, ATP depletion, Kinase-Glo luminescence; 360,000 compounds, 0.4% hits;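 active = inhibition above a per-plate cutoff of the control wells' mean inhibition plus 3 SD, cut at about 5.5% in these data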;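 also: 0% = DMSO wells median and 100% = median of wells with control inhibitor compound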
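Test system: purified T. brucei MetRS enzyme. Also added: ATP, methionine and E. coli bulk tRNA substrates. Compound: 11.9 µM single point. Schedule: 15 min enzyme-compound preincubation, 2 h reaction, 10 min detection, 25 °C. Signal: luciferase luminescence of residual ATP, Kinase-Glo. Evaluation: percent inhibition versus plate control medians. Controls: DMSO wells, low control.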
WT yeast gro inh – growth inhibition of WT yeast, mitochondrial fusion screen; mitochondrial fusion phenotypic screen, WT strain; inhibition, % at 10 µM; 190,000 compounds, 2.1% hits; in the data active = inhibition above about 58%; tested in S. cerevisiae
CHOP confirm – confirmation of CHOP induction inhibitors | shares compounds with CHOP inhibitor | CHO-CHOP promoter luciferase reporter, tunicamycin-induced, luminescence | inhibition, % at 10 µM | 2,100 compounds, 45% hits | AID 504437;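 active = mean of three repeat readings of reporter signal inhibition above a set limit, cut at about 70% in these data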;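 also: 0% = tunicamycin plus vehicle and 100% = wells lacking tunicamycin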
Active calls of the source: *; x = no result shown.

SMILES	CHOP inhibitor	EBV gp42 inh	MPTP inh	NR3A LBD binder	TbMetRS inhib	WT yeast gro inh	CHOP confirm
O=C(COc1ccc(/C=N/NC(=O)c2cc3ccccc3o2)cc1Cl)Nc1ccccc1	108*	-16	0	-1	-1	-9	46
Cc1oc(-c2cccc(Cl)c2)nc1CSCC(=O)O	19	-6	-2	-1	0	2	x
CC(C)c1ccc(CC(C)C2C3=C(CCCC3=O)OC3=C2C(=O)CCC3)cc1 (stereo not given)	104*	7	-2	3	-1	57	58
O=C(N/N=C/c1ccccn1)c1ccc(NC(=O)c2cccc([N+](=O)[O-])c2)cc1	13	-11	0	2	0	2	x
O=C(CCl)Nc1cn(-c2ccccc2)nc1-c1ccc(F)cc1	105*	5	-6	1	0	-24	100*
Cc1cc(C(=O)NNC(=S)NC(=O)/C=C/c2ccccc2Cl)n[nH]1	108*	-1	6	1	-1	-1	40
O=C(NCc1ccccc1Cl)c1ccc(S(=O)(=O)Nc2cccc(C(F)(F)F)c2)cc1	98*	-11	8	25*	0	-27	110*
O=C(Cn1c2ccc(F)cc2c2nc3n(c(=O)c21)CCS3)Nc1ccc(Cl)cc1F	96*	-42	-2	-2	0	-7	19
CCCCc1nc2ccccc2c(=O)n1NC(=O)c1c(O)c2ccccc2n(C)c1=O	98*	5	4	-12	1	27	92*
COc1cc(C(C)=O)ccc1OCC(=O)NC(=O)Nc1ccc(C)cc1C	x	x	1	2	-1	x	x
CNc1nc(Sc2cccc(C(F)(F)F)c2)cc(C(F)(F)F)n1	101*	-9	15	-3	0	5	98*
N#CC1=C(N)C(C#N)(C#N)C(c2cccnc2)C2CC(c3ccccc3)CC=C12 (stereo not given)	96*	23	-2	-7	-1	16	33
Cc1ccc(-c2nnc(N3CCN(C(=O)CN4CCOCC4)CC3)c3ccccc23)cc1	43	-5	1	-1	-1	-14	x
CC1CCN(c2ncnc3c2cnn3-c2ccccc2)CC1	69	2	-1	0	0	0	x
CC(/C=N/n1c(COc2ccccc2)n[nH]c1=S)=C\c1ccccc1	111*	5	14	-6	0	75*	-8
O=C(NCc1ccco1)/C(=C/c1cccc(C(F)(F)F)c1)c1nc2ccccc2[nH]1	96*	-7	-1	-5	1	-7	34
CCOc1ccc2nc(NC(=O)CSc3nnnn3C3CCCCC3)sc2c1	107*	6	4	0	0	58	110*
C(=N\N1CCOCC1)/c1cn(-c2ccccc2)nc1-c1ccccc1	-14	-25	-2	-1	-1	1	x
Cc1ccc(COc2ccc(Br)cc2/C=N/O)cc1	110*	15	2	-30	0	52	104*
CCOC(=O)[C@@H]1[C@H]2COc3ccccc3[C@@H]2N2C(=O)N(c3ccc(OC)cc3)C(=O)[C@]12C	x	x	0	2	0	x	x
O=C(N/N=C\c1cn(-c2ccccc2)nc1-c1ccccc1)c1ccc(Br)o1	23	-14	0	-2	0	0	x
COC(=O)COc1cccc(NC(=O)c2ccccc2)c1	12	-15	0	0	0	-1	x
CC(C)(C)c1ccc(OCC(=O)N/N=C/c2ccc(N3CCOCC3)cc2)cc1	105*	3	-2	-6	0	55	65
N#C/C(=N\Nc1ccccc1)C(N)=S	0	-11	6	1	-1	x	x
CCOC(=O)C1CCCCN1Cc1ccc(F)c(Br)c1 (stereo not given)	106*	-5	5	-1	0	-14	16
SMILES	CHOP inhibitor	EBV gp42 inh	MPTP inh	NR3A LBD binder	TbMetRS inhib	WT yeast gro inh	CHOP confirm
O=C(CSc1nnc(SCc2cccc3ccccc23)s1)N=Nc1c(O)[nH]c2ccccc12	97*	13	x	x	x	-8	15
CCCCCC1CC(CC(=O)Nc2ccc([N+](=O)[O-])cc2)C(=O)O1 (stereo not given)	101*	-21	48	-1	2	3	104*
Cc1sc2ccccc2[n+]1CCC(C)S(=O)(=O)[O-] (stereo not given)	14	-20	0	1	-1	-1	x
CCOC(=O)c1c(C)oc2c1c(C(c1cccnc1)N1CCOCC1)c(O)c1ccccc12 (stereo not given)	107*	5	-3	2	-1	62*	-2
CC(C)c1ccc(S(=O)(=O)NC2CCS(=O)(=O)C2)cc1 (stereo not given)	x	x	-1	0	0	x	x
Fc1ccccc1NC(=S)NCc1ccc(Cl)cc1	x	x	21	-1	-1	x	x
COc1ccc(C(=O)Nc2nnc(-c3ccco3)s2)cc1	107*	-13	-1	1	0	16	73*
N#CCCn1cc(/C=N/O)c(-c2ccc(F)cc2)n1	22	-1	0	-3	0	20	x
O=C(c1ccc2c(=O)n(Cc3ccc(Cl)cc3)c(=S)[nH]c2c1)N1CCCC1	x	x	-2	-6	-1	x	x
O=C(Nc1cccc(Cl)c1)Nc1ccon1	x	x	18	0	0	x	x
Cc1ccc2nsnc2c1NC(=O)c1ccc(-c2cc(Cl)ccc2Cl)o1	101*	-22	-2	2	0	0	62
CC1CCCN(C(=O)CCNC(=O)c2ccccc2Cl)C1 (stereo not given)	x	x	0	1	0	x	x
COc1ccc2nc(NC(=O)C3CCCN(S(=O)(=O)c4cccs4)C3)sc2c1 (stereo not given)	96*	-5	-2	-5	-2	43	51
OC(c1ccc(Cl)cc1)c1ncc(-c2ccccc2F)[nH]1 (stereo not given)	x	x	2	x	0	x	x
NC(=O)CNC1CC(=O)N(CCc2ccccc2)C1=O (stereo not given)	-6	-5	-1	-7	0	1	x
CCOC(=O)c1sc(NC(=O)CSc2nnnn2-c2ccc(C)cc2C)nc1C	100*	-11	-1	1	0	2	20
Cc1cccc(NC(=O)CC(C)S(=O)(=O)c2ccc3c(c2)NC(=O)CO3)c1C (stereo not given)	x	x	-1	1	0	x	x
COc1ccc(NC(=O)CN2CCCC(C)C2)c([N+](=O)[O-])c1 (stereo not given)	101*	0	0	3	0	17	40
